PLC-gamma1 inh – PLC-gamma1 enzyme inhibitors, primary screen, biochemical, fluorescence, purified enzyme; inhibition, % at 12.2 µM; AID 720700, 2013; fluorogenic substrate; 1-phosphatidylinositol 4,5-bisphosphate phosphodiesterase gamma-1 (Homo sapiens), P19174; 370,000 tested, 0.84% active; in the data active = inhibition above about 9.5%
ARFGAP1 inhibitor – inhibitors of rat ARFGAP1 GAP activity, primary screen, biochemical, fluorescence polarization, GDP tracer | 360,000 tested, 0.26% active | inhibition, % at 16.5 µM | ADP-ribosylation factor GTPase-activating protein 1 (Rattus norvegicus), Q62848 | Arfgap1-stimulated ARF1 GTP hydrolysis, GDP FP detection;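 active = inhibition above a per-plate limit, mean inhibition of low control wells plus 3 SD, cut at about 25% in these data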;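 note: 0% = DMSO wells with enzyme and 100% = wells lacking Arfgap1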
Target sequence (Q62848 1-136 limits assumed): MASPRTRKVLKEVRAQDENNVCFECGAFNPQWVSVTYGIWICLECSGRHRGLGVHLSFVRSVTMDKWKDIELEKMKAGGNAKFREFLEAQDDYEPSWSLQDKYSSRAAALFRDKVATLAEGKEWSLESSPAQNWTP
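System: truncated rat Arfgap1 GAP domain / Benchmarks: high control wells lacking Arfgap1, low control full reaction with DMSO / Times: compound-enzyme preincubation 20 min, reaction 120 min, detection 60 min, 25 °C / Repeats: one replicate per compound / Also added: human ARF1(Δ1-17)-GTP substrate / Measured by: Tracer-displacement fluorescence polarization with EDTA stop, 620/688 nm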
ASAP1 inh – inhibitors of human ASAP1 ArfGAP activity, primary screen, biochemical, fluorescence polarization; ASAP1-stimulated ARF1 GTP hydrolysis, GDP FP detection; 360,000 tested, 0.19% active; Arf-GAP with SH3 domain, ANK repeat and PH domain-containing protein 1 (Homo sapiens), …; inhibition, % at 16.5 µM; in the data active = inhibition above about 25%;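 note: 0% = vehicle with enzyme and substrate and 100% = no enzyme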
PLCb3 inh – human PLC-beta3 inhibitors, primary screen, biochemical, fluorescence. 1-phosphatidylinositol 4,5-bisphosphate phosphodiesterase beta-3 (Homo sapiens), Q01970. Purified PLC-beta3, fluorogenic substrate. inhibition, % at 12.2 µM. 370,000 tested, 0.18% active. AID 720704, 2013;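 note: 0% = median of compound wells on plate and 100% = full blocker control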
sPLA2-III inh – human group III sPLA2 inhibitors, primary screen, biochemical, QFRET, BODIPY PC-A2 liposome substrate. QFRET BODIPY PC-A2 liposome hydrolysis, fluorescence. inhibition, % at 12.2 µM. Group 3 secretory phospholipase A2 (Homo sapiens), Q9NZ20. 370,000 tested, 0.56% active;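 active = inhibition above mean plus 3 SD of compounds lying within the high and low control bounds, cut at about 19% in these data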;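 note: 0% = median of test compound wells and 100% = no enzyme DMSO wells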
Target sequence (Q9NZ20 whole entry, looked up): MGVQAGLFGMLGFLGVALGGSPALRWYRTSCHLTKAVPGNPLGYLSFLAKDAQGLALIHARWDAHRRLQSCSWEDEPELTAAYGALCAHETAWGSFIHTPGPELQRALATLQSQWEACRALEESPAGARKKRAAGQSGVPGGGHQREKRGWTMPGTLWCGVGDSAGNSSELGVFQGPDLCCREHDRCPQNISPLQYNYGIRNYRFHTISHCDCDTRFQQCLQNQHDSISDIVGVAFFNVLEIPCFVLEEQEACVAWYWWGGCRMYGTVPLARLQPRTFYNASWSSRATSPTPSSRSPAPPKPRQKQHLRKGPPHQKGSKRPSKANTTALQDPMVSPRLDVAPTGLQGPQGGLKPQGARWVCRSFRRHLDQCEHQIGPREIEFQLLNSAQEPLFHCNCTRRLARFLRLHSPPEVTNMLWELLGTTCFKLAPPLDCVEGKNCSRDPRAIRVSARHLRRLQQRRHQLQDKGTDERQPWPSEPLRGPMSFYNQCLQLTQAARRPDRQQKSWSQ
PLCgamma1 ctr – PLC-gamma1 enzyme inhibitors, counter-screen for PLC-beta3 inhibitor project, biochemical, fluorescence. purified PLC-gamma1, fluorogenic substrate. shares compounds with PLC-gamma1 inh. inhibition, % at 12.3 µM. 3,300 tested, 3.1% active; in the data active = inhibition above about 9.5%
PLCb3 confirm – PLC-beta3 inhibitor confirmation, biochemical, fluorescence, purified enzyme; shares compounds with PLC-gamma1 inh; fluorogenic substrate fluorescence; inhibition, % at 12.3 µM; 3,300 tested, 1% active; AID 743261, 2014
* marks the source's active call; other numbers are inactive results; / = not tested or not shown. Rows were chosen to be rich in hits. Some 1.9% of all compounds tested hit in one or more screens of this group. Cut-off read from the data, not from the text of the source, unless noted: active = inhibition above about 11%; inactive = the rest.

SMILES	PLC-gamma1 inh	ARFGAP1 inhibitor	ASAP1 inh	PLCb3 inh	sPLA2-III inh	PLCgamma1 ctr	PLCb3 confirm
O=S(=O)(NC1CCCCC1N1CCOCC1)c1ccc(Cl)cc1 (stereo not given)	12*	17	0	-3	1	-1	1
CCCC[C@@H]1C(=O)N2N=Cc3cc4ccccc4cc3[C@H]2N2N=Cc3cc4ccccc4cc3[C@@H]12	-38	/	/	-56	8	/	/
Cc1cc([N+](=O)[O-])nn1CC(=O)Nc1nccs1	4	-4	-3	0	-7	/	/
C[C@H]1C2CC(OC(=O)Nc3ccc(F)cc3)C(C2)[C@H]2CCCCN21 (stereo not given in full)	3	/	/	-2	12	/	/
Cc1ccccc1C(=O)N1CCN(c2ccccn2)CC1	-3	5	-10	-1	-6	/	/
O=C(CCC(=O)OCc1ccc([N+](=O)[O-])cc1)Nc1ccc(F)cc1	10*	-12	-2	10	0	-2	1
CCCn1c(=O)c(C(=O)NNC(=O)c2ccccc2[N+](=O)[O-])c(O)c2ccccc21	-5	2	0	-8	14	/	/
CCCNC(=O)C(Cc1ccc(OC)cc1)NC(=O)c1ccc(Cl)cc1 (stereo not given)	13*	5	-9	8	4	-6	0
O=[N+]([O-])c1cccc2ccc(/C=C/c3cccc(Br)c3)nc12	9	4	-2	11*	2	0	1
CCOc1ccc(C(=O)Nc2ccc3[nH]ncc3c2)cc1	12*	11	2	6	6	-9	-1
C=CCN1[C@@H](C)COc2cc(N3CCCC3)ccc2S1(=O)=O	-2	/	/	0	1	/	/
O=C(OC12CCCN(C1)/C(=C/c1cccc(Cl)c1)C2)c1ccccc1 (stereo not given)	1	/	/	-1	-8	/	/
O=c1c2ccccc2n(Cc2ccco2)n1[C@@H](Cc1ccccc1)Cn1cc(-c2ccc(-c3ccccc3)cc2)nn1	-30	/	/	-50	6	/	/
Cc1ccc(CNC(=O)OC(C)(C)C)c(/C=C/S(=O)(=O)NCCc2ccccc2)c1	2	/	/	-5	4	/	/
Cn1c(CSCc2ccccc2Cl)nnc1SCC(=O)Nc1nccs1	15*	-6	-8	0	-10	-3	-1
CC(=O)Nc1cccc(CP(=O)(c2ccccc2)c2ccccc2)c1	13*	5	7	-1	-2	1	3
CC(C)CCN(C)C1CCN(C(=O)Nc2ccc3c(c2)OCO3)CC1	-2	/	/	1	5	/	/
CCOc1cc(OCC)cc(C(=O)N2CCC[C@@H]2C(=O)N2CCC[C@@H]2C(=O)NCc2cccc(OC)c2)c1	4	-2	-1	3	4	/	/
O=C(Nc1cccnc1)c1ccccc1Oc1ccccc1	5	1	3	11*	17	-10	-1
CCCNC(=O)C[C@H]1CC[C@H]2[C@@H](COc3ccc(NC(=O)Nc4ccccc4)cc3C(=O)N2C)O1	5	/	/	4	-7	/	/
CCO[C@H]1OC(C(=O)N2CCN(Cc3ccc4c(c3)OCO4)CC2)=C[C@@H](c2csc3ccccc23)[C@@H]1CCCO	4	12	15	11*	-43	-1	-1
CC(=O)c1ccc(OC(C)C)c(CSC(=N)N)c1	12*	0	-9	12*	8	-5	0
CCn1nc(C)c(CN2CCN(Cc3ccsc3)C(CCO)C2)c1C (stereo not given)	10*	4	-7	-3	-2	0	1
COc1ccc(-n2c(SCC(=O)Nc3ccccc3-c3ccccc3)nnc2-c2ccccn2)cc1	10*	/	/	6	5	1	-4
CC(SC(C)C(=O)NN=Cc1cccc(Cl)c1)C(=O)NN=Cc1cccc(Cl)c1 (stereo not given)	9	2	-6	11*	5	-12	-4
SMILES	PLC-gamma1 inh	ARFGAP1 inhibitor	ASAP1 inh	PLCb3 inh	sPLA2-III inh	PLCgamma1 ctr	PLCb3 confirm
COc1cc(/C=C(\C#N)c2nc(-c3cc4ccccc4oc3=O)cs2)ccc1O	-1	9	20	-3	4	/	/
COc1ccc(-n2c(SCc3nc4ccccc4[nH]3)nc3ccccc3c2=O)cc1	-6	/	/	-12	5	/	/
O=C(NCc1ccc2c(c1)OCO2)C1COc2ccccc2O1 (stereo not given)	11*	1	5	5	-2	-5	-2
COc1ccccc1Nc1c([N+](=O)[O-])cncc1[N+](=O)[O-]	5	7	2	-2	9	/	/
CN1C(=O)c2cc(NS(=O)(=O)c3ccc(F)cc3)ccc2OC[C@H]2O[C@@H](CC(=O)NCC(F)(F)F)CC[C@@H]21	12*	/	/	7	-40	13*	17*
COc1cccc(-n2cn[nH]c2=S)c1	0	0	-6	-3	-1	/	/
CCOC(=O)C(NC(=O)CC)(Nc1ccccc1)C(F)(F)F (stereo not given)	14*	-4	10	11*	3	-5	1
O=C(NNC(=O)C12CC3CC(CC(C3)C1)C2)c1cnccn1	11*	-13	-1	4	0	-5	0
COC(=O)[C@]1(CNC(C)=O)CC(=O)N(Cc2ccc(Cl)cc2)[C@@H]1c1ccc(OC)cc1	11*	/	/	1	9	-9	-4
COc1ccc(CN2CCCC(C(=O)N3CCCC3)C2)c(OC)c1OC (stereo not given)	11*	1	1	7	6	1	3
COc1cc(=O)oc(C=O)c1C	3	6	5	2	-2	/	/
CN1CCN(NC(=O)/C=C/c2cccc([N+](=O)[O-])c2)CC1	12*	4	-8	2	17	-10	-3
CC(=O)Nc1ccc(NC(=O)c2cccc(-c3cc4ccccc4oc3=O)c2)cc1	-7	-8	1	-8	-1	/	/
O=C(Cc1cccs1)N=Nc1c(O)[nH]c2ccccc12	1	15	1	-3	-43	/	/
CCCCCCCCN1CCS(=O)(=O)N(Cc2ccc(OC)cc2)C(C(=O)OC)C1 (stereo not given)	-2	/	/	3	-5	/	/
COc1ccc2nc(N3C(=O)C(O)=C(C(=O)c4ccco4)C3c3ccc(OC)c(OC)c3)sc2c1 (stereo not given)	-30	-2	-3	-42	-9	/	/
